In experiment [1] the target is T1, Apoptosis regulator Bcl-2 (Homo sapiens, UniProt P10415). Put plainly: Displacement of FAM-Bid BH3 peptide from human recombinant Bcl2 by FP-based binding assay. The method in brief: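 Competitive fluorescence-polarization binding assay with recombinant human Bcl-2 and a fluorescently tagged Bid BH3 peptide as tracer. Ki values were derived from the competitive binding curves.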

For experiment [2], the target named is T2, Induced myeloid leukemia cell differentiation protein Mcl-1 (Homo sapiens, UniProt Q07820). Put plainly: Displacement of FAM-Bid BH3 peptide from human Mcl1 by FP-based binding assay.
T2 sequence (Q07820 whole entry): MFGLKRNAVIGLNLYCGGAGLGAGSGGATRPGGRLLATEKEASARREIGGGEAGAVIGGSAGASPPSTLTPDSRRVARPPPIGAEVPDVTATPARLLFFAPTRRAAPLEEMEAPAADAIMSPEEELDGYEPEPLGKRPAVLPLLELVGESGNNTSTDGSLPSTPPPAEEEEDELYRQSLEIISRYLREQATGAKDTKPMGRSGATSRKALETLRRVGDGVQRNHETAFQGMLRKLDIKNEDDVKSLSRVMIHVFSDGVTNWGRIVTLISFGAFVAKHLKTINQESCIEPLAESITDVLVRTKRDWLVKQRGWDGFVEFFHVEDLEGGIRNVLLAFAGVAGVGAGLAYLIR
Experiment [3] deals with T2, Induced myeloid leukemia cell differentiation protein Mcl-1. Put plainly: Displacement of biotinylated Bim BH3 peptide from recombinant His-tagged Mcl1 by ELISA assay.
In experiment [4] the target is T1, Apoptosis regulator Bcl-2. Put plainly: Displacement of biotinylated Bim BH3 peptide from recombinant His-tagged Bcl2 by ELISA assay.
In experiment [5] the test system is MDA-MB-231. Put plainly: Induction of cell death in human MDA-MB-231 cells at 10 nM after 96 hrs by trypan blue exclusion assay. Type of experiment: functional, cell-based. In outline:
(§1)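 MDA-MB-231 breast cancer cells were exposed to the inhibitor for 96 hours across a dose series that included 10, 100 and 1000 nM. Viability was scored by trypan blue exclusion.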

Experiment [6] relates to MDA-MB-231. Put plainly: Induction of cell death in human MDA-MB-231 cells after 96 hrs by trypan blue exclusion assay. The class given is functional, cell-based. The method in brief: as §1

In ChEMBL document CHEMBL1144472, “Pyrogallol-based molecules as potent inhibitors of the antiapoptotic Bcl-2 proteins” (J Med Chem, 2007) one finds Ki, IC50 and Activity data, which are given here for five molecules.

pIC50, pKi: −log10 of the molar value. Activity calls are given as the source filed them. The calls are words filed in the database; no cut-off is given here.

T1 sequence (P10415 whole entry): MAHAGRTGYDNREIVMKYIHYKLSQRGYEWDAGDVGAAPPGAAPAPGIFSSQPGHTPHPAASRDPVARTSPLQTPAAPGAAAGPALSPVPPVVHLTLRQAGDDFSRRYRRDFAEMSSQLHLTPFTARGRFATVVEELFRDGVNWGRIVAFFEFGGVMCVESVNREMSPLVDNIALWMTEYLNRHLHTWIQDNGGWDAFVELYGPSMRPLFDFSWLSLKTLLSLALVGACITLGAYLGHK

Take `CN(CCCc1ccccc1)S(=O)(=O)c1cc(C(=O)N2CCc3ccc(S(=O)(=O)NCCc4ccccc4)cc3C2)c(O)c(O)c1O`: the pKi was 6.96 in experiment [1] and 6.82 in experiment [2]. In addition, the pIC50 in experiment [3] is 7.41; in experiment [4], 6.48. Moreover, the result in the experiment on MDA-MB-231 [5] was Active. In the experiment on MDA-MB-231 [6], the Activity entry is “Dose-dependent effect”.
In the case of `CN(C)CC[C@H](CSc1ccccc1)Nc1ccc(S(=O)(=O)NC(=O)c2ccc(N3CCN(Cc4ccccc4-c4ccc(Cl)cc4)CC3)cc2)cc1[N+](=O)[O-]`, in the experiment on MDA-MB-231 [6], the Activity entry is “Dose-dependent effect”.
As to `CC(C)c1cc(C(=O)N2CCc3ccccc3C2)c(O)c(O)c1O`, the pKi in experiment [1] is 5.51. Further, in experiment [4], the pIC50 is 4.42. Besides, the Activity result in the experiment on MDA-MB-231 [6] was “Dose-dependent effect”.
As for `CC(C)c1cc(C(=O)N2CCc3ccc(S(=O)(=O)NCCc4ccccc4)cc3C2)c(O)c(O)c1O`, the pKi in experiment [1] is 6.23. Also, in experiment [4], the pIC50 was 5.18. Further, the Activity result with MDA-MB-231 [6] is “Dose-dependent effect”.
Regarding `CC(C)c1cc(C(=O)Nc2ccccc2)c(O)c(O)c1O`, in experiment [1], the pKi is 4.50. For the same molecule, the Activity result in the experiment with MDA-MB-231 [6] is “Dose-dependent effect”.
